Laboratory results taken from ChEMBL document CHEMBL2057153, “Bisdionin C-a rationally designed, submicromolar inhibitor of family 18 chitinases” (ACS Med Chem Lett, 2011).

Tests used:
[1] = Inhibition of human chitotriosidase using 4-methyumbelliferyl-beta-B-N,N'-triacetylchitotriose as substrate after 10 mins
In short: (§1)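 Enzymes (AfChiA1; human chitotriosidase) expressed and purified as reported earlier, assayed with fluorogenic 4MU-GlcNAc3 substrate. IC50 from triplicate measurements at each inhibitor concentration.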

[2] = molecular target: Acidic mammalian chitinase (Mus musculus, UniProt Q91XA9); test: Inhibition of AMCase in BALB/c mouse lung homogenate using 4-methyumbelliferyl-beta-B-N,N'-diacetylchitobiose after 10 mins
In short: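 AMCase activity taken from lung homogenate of female BALB/C mice; 100 mg lung lobe tissue homogenized in HBSS. Substrate 4MU-GlcNAc2, fluorogenic 4-methylumbelliferone release. IC50 from triplicate measurements at each inhibitor concentration.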

[3] = molecular target: Endochitinase B1 (Aspergillus fumigatus, UniProt Q873X9); test: Inhibition of Aspergillus fumigatus ChitinaseB1 expressed in Escherichia coli using 4-methyumbelliferyl-beta-B-N,N'-diacetylchitobiose after 10 mins
In short: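 Recombinant AfChiB1, expressed and purified as reported earlier, assayed with fluorogenic 4MU-GlcNAc2 substrate. IC50 obtained from triplicate measurements at each inhibitor concentration.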

[4] = molecular target: T1, Endochitinase A1 (Aspergillus fumigatus, UniProt Q873Y0); test: Inhibition of Aspergillus fumigatus chitinaseA1 using 4-methyumbelliferyl-beta-B-N,N'-triacetylchitotriose as substrate after 10 mins; in short: as §1
T1 sequence (Q873Y0 whole entry): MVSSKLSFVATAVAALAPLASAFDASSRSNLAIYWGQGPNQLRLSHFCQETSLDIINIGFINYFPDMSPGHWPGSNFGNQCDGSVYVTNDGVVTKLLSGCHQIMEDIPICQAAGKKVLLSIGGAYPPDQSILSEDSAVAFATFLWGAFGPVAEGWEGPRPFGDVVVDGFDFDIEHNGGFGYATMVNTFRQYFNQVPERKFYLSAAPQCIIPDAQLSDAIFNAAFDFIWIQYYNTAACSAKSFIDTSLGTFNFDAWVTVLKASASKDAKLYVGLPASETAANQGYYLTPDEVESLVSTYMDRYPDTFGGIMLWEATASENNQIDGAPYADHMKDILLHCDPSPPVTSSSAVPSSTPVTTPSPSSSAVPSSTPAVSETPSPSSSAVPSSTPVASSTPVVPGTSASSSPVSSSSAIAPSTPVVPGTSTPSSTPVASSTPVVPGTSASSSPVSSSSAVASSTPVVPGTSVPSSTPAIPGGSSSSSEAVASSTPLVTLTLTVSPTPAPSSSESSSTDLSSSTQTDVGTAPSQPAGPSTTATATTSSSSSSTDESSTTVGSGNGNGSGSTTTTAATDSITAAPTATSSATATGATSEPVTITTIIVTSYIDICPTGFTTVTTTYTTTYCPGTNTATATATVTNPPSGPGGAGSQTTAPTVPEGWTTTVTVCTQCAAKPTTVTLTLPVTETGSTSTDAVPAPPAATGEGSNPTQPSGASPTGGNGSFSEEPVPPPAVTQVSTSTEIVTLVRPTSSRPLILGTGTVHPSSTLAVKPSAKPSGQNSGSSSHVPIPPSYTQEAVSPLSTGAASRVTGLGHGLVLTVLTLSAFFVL

Chain of Acidic mammalian chitinase (Q91XA9 whole entry): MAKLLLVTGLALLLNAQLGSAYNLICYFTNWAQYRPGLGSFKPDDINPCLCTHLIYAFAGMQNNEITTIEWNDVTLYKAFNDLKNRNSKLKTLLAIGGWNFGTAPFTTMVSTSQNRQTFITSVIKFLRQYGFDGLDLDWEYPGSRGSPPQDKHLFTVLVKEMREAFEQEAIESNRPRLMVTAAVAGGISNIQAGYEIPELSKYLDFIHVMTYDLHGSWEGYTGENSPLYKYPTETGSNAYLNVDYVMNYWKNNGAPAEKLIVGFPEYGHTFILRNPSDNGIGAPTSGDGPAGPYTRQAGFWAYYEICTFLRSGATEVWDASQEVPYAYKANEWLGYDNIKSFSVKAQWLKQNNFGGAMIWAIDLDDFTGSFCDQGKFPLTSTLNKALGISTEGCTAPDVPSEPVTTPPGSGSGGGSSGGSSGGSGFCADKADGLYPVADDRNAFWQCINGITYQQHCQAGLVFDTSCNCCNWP

| IC50 [1] [µM] | IC50 [2] [µM] | IC50 [3] [µM] | IC50 [4] [µM] | SMILES |
| --- | --- | --- | --- | --- |
| 110 | 90 | 4.8 | > 1000 | Cn1cnc2c1c(=O)n(CCn1c(=O)c3c(ncn3C)n(C)c1=O)c(=O)n2C [BISDIONIN B] |
| 8.3 | 3.4 | 0.2 | > 1000 | Cn1cnc2c1c(=O)n(CCCn1c(=O)c3c(ncn3C)n(C)c1=O)c(=O)n2C [BISDIONIN C] |
| 91 | – | 9 | > 1000 | Cn1cnc2c1c(=O)n(CCCCn1c(=O)c3c(ncn3C)n(C)c1=O)c(=O)n2C [BISDIONIN D] |
| 260 | – | 5.7 | 820 | Cn1cnc2c1c(=O)n(CCCCCn1c(=O)c3c(ncn3C)n(C)c1=O)c(=O)n2C [BISDIONIN E] |
